The values below come from article PMC4633329 (Chemistry and physics of lipids, 2015).

Series [1] concerns Mb. Conditions: 25:1 ratio of SDS to Mb; ref [50]; cited from earlier work.
The conditions of series [2]: in the cell, cited from earlier work.
Series [3] is described as follows: OA solubility from NMR visible EFG. In kind it is physicochemical.
Series [4] has as its target FABP. Conditions: read-out: Dissociation Constant KFABP; flux model input; ref [15]; [45]; cited from earlier work.
In series [5] the target is Mb (Equus caballus, UniProt P68082). The series is described as follows: Optical spectra. Also noted: species or system horse.
In series [6] the target is MbCN (Equus caballus, UniProt P68082). The series can be described thus: 1H NMR titration of MbCN with OA. In kind it is binding, horse. In short, it runs like this:
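Horse metMb converted to MbCN with 5-fold excess KCN in 30mM Tris, 1mM EDTA, pH 7.4. OA stock (10 or 100mM, pH 8.5, 65°C) added to 0.2-0.8 mM MbCN at 35°C (OA:Mb up to 60:1). 1H NMR at 600 MHz, 35°C, Watergate, 10% D2O, TSP reference. Heme methyl intensity loss fitted to a specific plus non-specific 2-site model by Marquardt-Levenberg regression.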

Series [7] is described as follows: pK of OA by NMR pH titration. Type of series: physicochemical. Particulars: 0.8 mM OA, 35 °C, 1H NMR, referenced to peak position at pH 12.14.
For series [8] the following is noted: cited from earlier work.
For series [9], the target named is MbCO. Particulars: read-out: MbCO-PA Kd; ref [47]; [48]; cited from earlier work.
In series [10] the test system is deoxy Mb. Particulars: ref [47]; [48]; cited from earlier work.
The target of series [11] is MbCN. Conditions: read-out: MbCN-PA Kd; ref [47]; [48]; cited from earlier work.

≈ marks a conversion by molar mass, not a printed value. Where “and” joins values, the source holds several entries; their conditions need not be identical. Equal values may be shown once. Read-outs that look alike come from different tables or passages of the source.

Mb (Equus caballus, UniProt P68082), sequence (P68082 whole entry): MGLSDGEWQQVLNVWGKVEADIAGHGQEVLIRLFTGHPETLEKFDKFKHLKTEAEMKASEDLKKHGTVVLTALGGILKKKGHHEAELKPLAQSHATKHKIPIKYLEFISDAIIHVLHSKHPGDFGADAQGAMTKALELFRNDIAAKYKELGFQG
MbCN (Equus caballus, UniProt P68082), sequence (P68082 whole entry): as above

As for `CCCCCCCCCCCCOS(=O)(=O)[O-].[Na+]` [SDS, sodium dodecyl sulfate], the “loss of Soret band signal intensity” value in [1] is recorded as 25%.

The Solubility is the dissolved amount per volume that the medium holds. For `CCCCCCCC/C=C\CCCCCCCC(=O)O` [OA, oleic acid], the “Diffusion Constant, Fatty acid (DOA)” value in [2] (highest reported value, ref [52]) is recorded as 4.6 × 10^−6 cm^2s^−1. The Solubility was 7.03×10^−2 g/100g in series [3] (0.8mM MbCN in Tris, pH 7.4 35°C, 0.0904g/100g total OA added); 6.59×10^−2 g/100g in series [3] (10.8mM MbCN in phosphate, pH 7.4 35°C, 0.0904g/100g total OA added); 1430 µM (≈ 404 µg/mL) in series [3] (30 mM Tris buffer, 35 °C, pH 7.4, aqueous buffer, kinetic from dmso stock); 2990 µM (≈ 845 µg/mL) in series [3] (30 mM Tris buffer, 35 °C, pH 12, aqueous buffer, kinetic from dmso stock); 4.04×10^−2 g/100g in [3] (30 mM Tris buffer, pH 7.4 35°C, 0.0904g/100g total OA added); 8.45×10^−2 g/100g in [3] (30 mM Tris buffer, pH 12 35°C, 0.0904g/100g total OA added). Further, the Solubility in [3] (100 mM phosphate buffer, 35 °C, pH 7.4, aqueous buffer, kinetic from dmso stock) is 1260 µM (≈ 356 µg/mL); in [3] (100 mM phosphate buffer, pH 7.4 35°C, 0.0904g/100g total OA added) it was 3.56×10^−2 g/100g; in series [8] (66 mM phosphate buffer, pH 7.4 at 37°C, ref [53], listed as Oleate), 1.00×10^−6 M and 2.83×10^−5 g/100g; in [8] (0.2 M HEPES, pH 7.4 at 37°C, ref [46], listed as Oleate) it was 6.00×10^−6 M and 1.70×10^−4 g/100g; in series [8] (95% of ethanol at 20°C, ref [22]) it was “∞”; in series [8] (Acetone at 20°C, ref [22]), “∞”. Further, in series [8] (Benzene at 20°C, ref [22]), the Solubility entry is on record as “∞”. Besides, the Kd in series [4] is 0.014 µM; in series [6] (Dissociation Constant KMb2 (non-specific binding), 2-site model, high OA:Mb) it was 37000 µM; in series [6] (apparent Kd (Kd1, KMb1), specific OA binding to MbCN, heme 8-CH3 signal loss, OA:Mb < 2:1, pH 7.4, 35 °C) it was 45 µM. The “hemichrome formation in optical spectra” value in series [5] (OA:Mb of 5:1 to 50:1) is listed as “do not detect any signs of hemichrome formation”. In addition, the entries for the “reduction in Soret band intensity” value in [5] (OA:Mb of 50:1) and in series [5] (OA:Mb ratios 20:1 to 50:1) were 5% and less than 5%, respectively. The Soret band position in series [5] (OA:Mb of 50:1, shifts from 422) is recorded as 420 nm; in series [5] (OA:Mb ratios 20:1 to 50:1, 422 nm without OA), 420 nm. For the same molecule, the “perturbation of Mb Soret band at 422 nm” value in series [5] (OA:Mb ratio up to 5:1) is on record as “no significant perturbation”. In addition, in series [5] (OA:Mb up to 50:1), the “metMb signal in optical spectra” value was “no detectable metMb signal”. The “pK from peak B” value in [7] was found to be 8.22. Besides, in [7], the “pK from peak D” value was determined as 8.07.

Turning to `CCCCCCCCCCCCCCCC(=O)O` [PA, palmitate], the Kd in [9] was 39 to 48 µM; in [11], 43 µM. In addition, the “PA interaction with deoxy Mb” value in series [10] was “does not interact specifically or non-specifically”.

B1: Mb: myoglobin; solutions prepared from lyophilized horse heart protein (protein, UniProt P68082 2-154, looked up)
Myoglobin: GLSDGEWQQVLNVWGKVEADIAGHGQEVLIRLFTGHPETLEKFDKFKHLKTEAEMKASEDLKKHGTVVLTALGGILKKKGHHEAELKPLAQSHATKHKIPIKYLEFISDAIIHVLHSKHPGDFGADAQGAMTKALELFRNDIAAKYKELGFQG
On to B1, for which the “Diffusion Constant, Myoglobin (DMb)” value in series [2] (ref [34]) was 7.85 × 10^−7 cm^2s^−1.
